# Reference: ChEMBL document CHEMBL4138118, “Novel thioglycosyl analogs of glycosyltransferase substrates as antiviral compounds against classical swine fever virus and hepatitis C virus” (Eur J Med Chem, 2017)
# Active and inactive are the calls of the source. No cut-off for these calls is given here.
# Experiments:
# [1] = Cytotoxicity against SK6 cells assessed as reduction in cell viability after 2 days by MTS method; type: cell-based, Sus scrofa; details: pig; for Activity: 48 h; for CC50 at 48 h: SK6 cells
# Outline: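 SK6 viability by MTS (CellTiter 96 AQueous) assay; CC50 is the concentration reducing viability by 50%, taken from the dose-response curve.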
# [2] = Selectivity index, ratio of CC50 for Huh7.5 cells to IC50 for HCV Jc1/JFH; type: toxicity; details: human, read-out: Ratio CC50/IC50
# Outline: (§1)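 Selectivity index is CC50/IC50, taken from the cell viability assay (SK6 by MTS, Huh-7.5 by MTT) and the matching pseudo-plaque reduction assay.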
# [3] = test system: Hepatitis C virus; assay: Antiviral activity against HCV Jc1/JFH infected in human Huh7.5 cells assessed as reduction of pseudo-plaque formation after 72 hrs by immunoperoxidase monolayer assay; type: functional, organism-based, Hepacivirus hominis; details: for IC50: Huh7.5, 72 h; for Activity: Hepacivirus hominis
# Outline: (§2)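 Huh-7.5 cells seeded at 1.5 × 10^4 per well, infected next day with Jc1/JFH HCVcc (genotype 2a) at MOI 0.1 for 3 h. Virus removed, medium with compound added; 72 h later cells fixed in cold methanol, permeabilized (0.5% Triton X-100), stained with anti-core antibody (1:300), HRP secondary. Pseudo-plaques counted by microscopy against untreated infected control; IC50 at 50% plaque reduction; three independent experiments.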
# [4] = Selectivity index, ratio of CC50 for SK6 cells to IC50 for CSFV; type: toxicity; details: pig, read-out: Ratio CC50/IC50; outline: as §1
# [5] = test system: Classical swine fever virus; assay: Antiviral activity against CSFV infected in SK6 cells assessed as reduction of pseudo-plaque formation after 2 days by immunoperoxidase monolayer assay; type: functional, organism-based; details: 48 h
# [6] = Cytotoxicity against human Huh7.5 cells assessed as reduction in cell viability after 72 hrs by MTT method; type: cell-based
# [7] = Effect on actin levels in SK6 cells at 3.75 to 30 uM under non-reducing condition after 48 hrs by Western blot method; type: ADME, cell-based, Sus scrofa; details: pig
# [8] = test system: Hepatitis C virus; assay: Antiviral activity against HCV genotype 2a JFH1 infected in human Huh7-J20 cells assessed as inhibition of complete viral life cycle at 1.56 to 75 uM pretreated for 1 hr with cells followed by viral infection for 3 hrs and subsequent addition of fresh medium with compound measured after 72 hrs by SEAP reporter assay; type: functional, organism-based; details: Hepacivirus hominis, JFH-1
# Outline: (§3)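 Huh7-J20 SEAP reporter cells, infected with JFH-1 HCVcc, read-out SEAP chemiluminescence in supernatant after 72 h. Model 1: 1 h compound pretreatment, 3 h infection with compound, then compound-free medium. Model 2: same, with compound kept for the full 72 h. Model 3: 3 h infection, compound added afterwards only. DMSO control; three experiments.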
# [9] = test system: Classical swine fever virus; assay: Inhibition of CSFV glycosyltransferase in SK6 cells assessed as downregulation of viral E2 levels under non-reducing condition after 48 hrs by Western blot method; type: cell-based
# [10] = test system: Hepatitis C virus; assay: Antiviral activity against HCV genotype 2a JFH1 infected in human Huh7-J20 cells assessed as inhibition of viral RNA replication at 1.56 to 75 uM after 72 hrs by SEAP reporter assay; type: functional, organism-based; details: Hepacivirus hominis, JFH-1; outline: as §3
# [11] = test system: Hepatitis C virus; assay: Antiviral activity against HCV infected in human Huh7-J17 cells assessed as inhibition of viral RNA replication at 75 uM after 72 hrs by bright-glo luciferase reporter assay relative to control; type: functional, Hepacivirus hominis
# Outline: (§4)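 Huh7-J17 replicon cells seeded in 96-well plates together with compound, DMSO or sofosbuvir and incubated 72 h. Cells lysed and luciferase read with Bright-Glo. Values expressed as % of DMSO-treated cells; IC50 from dose-response fit; three experiments.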
# [12] = Cytotoxicity against human Huh7-J17 cells assessed as decrease in cell viability after 72 hrs by MTT assay; type: cell-based
# Outline: (§5)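 Uninfected Huh7-J17, Huh7-J20 or Huh-7.5 cells incubated with compound, then viability read by MTT. Time stated as 72 h for Huh7-J20 and Huh7-J17, and 48 h for Huh-7.5. Results expressed relative to DMSO-treated cells (100%); CC50 from the dose-response curve.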
# [13] = Effect on actin levels in human Huh7.5 cells at 3.12 to 75 uM under reducing condition after 48 hrs by Western blot method; type: ADME, cell-based
# Outline: (§6)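 Huh-7.5 cells infected with HCV (MOI 0.1), washed after 1–6 h, then treated with inhibitor. Lysed in RIPA buffer with protease inhibitors after 48 h (methods; legend gives 72 h p.i.). 20 µg protein run on reducing SDS-PAGE; Western blot probed with anti-E1 mAb (1:2000) and anti-actin (1:1000).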
# [14] = test system: Hepatitis C virus; assay: Antiviral activity against HCV genotype 2a JFH1 infected in human Huh7-J20 cells assessed as inhibition of viral assembly at 1.56 to 75 uM after 72 hrs by SEAP reporter assay; type: functional, organism-based; details: Hepacivirus hominis, JFH-1; outline: as §3
# [15] = test system: Hepatitis C virus; assay: Antiviral activity against HCV infected in human Huh7-J17 cells assessed as inhibition of viral RNA replication after 72 hrs by bright-glo luciferase reporter assay; type: functional, organism-based, Hepacivirus hominis; outline: as §4
# [16] = test system: Hepatitis C virus; assay: Antiviral activity against HCV Jc1/JFH infected in human Huh7.5 cells assessed as downregulation of NS5B gene expression after 48 hrs by RT-PCR method; type: functional, organism-based; details: Hepacivirus hominis
# Outline: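 Huh-7.5 cells infected with HCV (MOI 0.1) for 4 h, washed, then cultured with compound for 48 h. Total RNA isolated; 1 µg reverse-transcribed with an NS5B-specific reverse primer, then PCR for NS5B. Band densitometry expressed as % of untreated infected control.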
# [17] = Cytotoxicity against human Huh7-J20 cells assessed as decrease in cell viability at 1.56 to 75 uM after 72 hrs by MTT assay; type: cell-based; outline: as §5
# [18] = test system: Hepatitis C virus; assay: Antiviral activity against HCV genotype 2a JFH1 infected in human Huh7-J20 cells assessed as inhibition of viral entry at 1.56 to 75 uM pretreated for 1 hr with cells followed by viral infection for 3 hrs and subsequent compound washout measured after 72 hrs by SEAP reporter assay; type: functional, organism-based; details: Hepacivirus hominis, JFH-1; outline: as §3
# [19] = Effect on actin levels in SK6 cells at 2.5 to 10 uM under non-reducing condition after 48 hrs by Western blot method; type: ADME, cell-based, Sus scrofa; details: pig
# [20] = Effect on actin levels in human Huh7.5 cells at 6.25 to 100 uM under reducing condition after 48 hrs by Western blot method; type: ADME, cell-based; outline: as §6
# [21] = test system: Classical swine fever virus; assay: Antiviral activity against CSFV infected in SK6 cells assessed as reduction of pseudo-plaque formation at 9 uM after 2 days by immunoperoxidase monolayer assay relative to control; type: functional; parameters: scale not given: the % may be the effect or the level left
# [22] = test system: Hepatitis C virus; assay: Antiviral activity against HCV Jc1/JFH infected in human Huh7.5 cells assessed as reduction of pseudo-plaque formation at 80 uM after 72 hrs by immunoperoxidase monolayer assay relative to control; type: functional, Hepacivirus hominis; parameters: scale not given: the % may be the effect or the level left; outline: as §2
SMILES,Activity [1],CC50 at 48 h [1] [µM],selectivity ratio [2],IC50 [3] [µM],selectivity ratio [4],IC50 [5] [µM],CC50 at 72 h [6] [µM],other results
CC(C)(C)[Si](C)(C)OC[C@H]1O[C@@H](Sc2ccc(NC(=O)[C@H]3O[C@@H](n4ccc(=O)[nH]c4=O)[C@H](O[Si](C)(C)C(C)(C)C)[C@@H]3O[Si](C)(C)C(C)(C)C)cn2)[C@H](OC(=O)c2ccccc2)[C@@H](OC(=O)c2ccccc2)[C@@H]1OC(=O)c1ccccc1,Dose-dependent effect,186,> 1.1,> 236,1.9,97,> 270,
CC(=O)OC[C@H]1O[C@@H](Sc2ccc(NC(=O)CCC(=O)OC[C@H]3O[C@@H](n4ccc(=O)[nH]c4=O)[C@@H]4OC(C)(C)O[C@@H]43)cn2)[C@H](OC(C)=O)[C@@H](OC(C)=O)[C@H]1OC(C)=O,Dose-dependent effect,194,1.6,213,4,49,340,
CC(=O)OC[C@H]1O[C@@H](Sc2ccc(NC(=O)CCC(=O)OC[C@H]3O[C@@H](n4ccc(=O)[nH]c4=O)[C@@H]4OC(C)(C)O[C@@H]43)cn2)[C@H](OC(C)=O)[C@@H](OC(C)=O)[C@@H]1OC(C)=O,Dose-dependent effect,207,1.4,231,2,103,328,
CC(=O)OC[C@H]1O[C@@H](Sc2ccc(NC(=O)[C@H]3O[C@@H](n4ccc(=O)[nH]c4=O)[C@H](O)[C@@H]3O)cn2)[C@H](OC(C)=O)[C@@H](OC(C)=O)[C@@H]1OC(C)=O,Dose-dependent effect,350,1.1,373,1.1,320,402,
CC(=O)OC[C@H]1O[C@@H](Sc2ccc(NC(=O)CCC(=O)OC[C@H]3O[C@@H](n4ccc(=O)n(C(=O)c5ccccc5)c4=O)[C@H](O[Si](C)(C)C(C)(C)C)[C@@H]3O[Si](C)(C)C(C)(C)C)cn2)[C@H](OC(C)=O)[C@@H](OC(C)=O)[C@@H]1OC(C)=O,Dose-dependent effect,45,1.6,45,3.5,13,71,
CC(=O)OC[C@H]1O[C@@H](Sc2ccc(NC(=O)[C@H]3O[C@@H](n4ccc(=O)[nH]c4=O)[C@H](O[Si](C)(C)C(C)(C)C)[C@@H]3O[Si](C)(C)C(C)(C)C)cn2)[C@H](OC(C)=O)[C@@H](OC(C)=O)[C@H]1OC(C)=O,Dose-dependent effect,151,24.7,7,25.2,6,173,Activity [7]: Non-Toxic; inhibition [8]: Active; inhibition [9]: Dose-dependent effect; inhibition [10]: Active; inhibition at 75 µM [11]: 90%; Activity [3]: Dose-dependent effect; CC50 at 72 h [12]: 245 µM; Activity [13]: Non-Toxic; inhibition [14]: Active; IC50 [15]: 3.74 µM; Activity [16]: Dose-dependent effect; Activity [17]: Non-Toxic; inhibition [18]: inactive
O=C(Nc1ccc(S[C@@H]2O[C@H](CO)[C@@H](O)[C@H](O)[C@H]2O)nc1)[C@H]1O[C@@H](n2ccc(=O)[nH]c2=O)[C@H](O)[C@@H]1O,Dose-dependent effect,380,1.05,402,1,370,420,
CC(=O)OC[C@H]1O[C@@H](Sc2ccc(NC(=O)[C@H]3O[C@@H](n4ccc(=O)[nH]c4=O)[C@H](O[Si](C)(C)C(C)(C)C)[C@@H]3O[Si](C)(C)C(C)(C)C)cn2)[C@H](OC(C)=O)[C@@H](OC(C)=O)[C@@H]1OC(C)=O,Dose-dependent effect,86,19.3,7,28.7,3,135,Activity [19]: Non-Toxic; inhibition [8]: Active; inhibition [9]: Dose-dependent effect; inhibition [10]: Active; inhibition at 75 µM [11]: 90%; Activity [3]: Dose-dependent effect; CC50 at 72 h [12]: 185 µM; inhibition [14]: Active; IC50 [15]: 4 µM; Activity [20]: Non-Toxic; Activity [16]: Dose-dependent effect; Activity [17]: Non-Toxic; Activity [21]: >90%; inhibition [18]: inactive; Activity [22]: >90%
CC(C)OC(=O)[C@H](C)N[P@](=O)(OC[C@H]1O[C@@H](n2ccc(=O)[nH]c2=O)[C@](C)(F)[C@@H]1O)Oc1ccccc1 [SOFOSBUVIR],,,119,0.26,,,31,CC50 at 72 h [12]: 23.5 µM; IC50 [15]: 0.028 µM
CC(=O)OC[C@H]1O[C@@H](Sc2ccc(NC(=O)[C@H]3O[C@@H](n4ccc(=O)[nH]c4=O)[C@@H]4OC(C)(C)O[C@@H]43)cn2)[C@H](OC(C)=O)[C@@H](OC(C)=O)[C@@H]1OC(C)=O,Dose-dependent effect,> 380,1.1,244,> 1.2,> 325,271,
CC(=O)OC[C@H]1O[C@@H](Sc2ccc(NC(=O)[C@H]3O[C@@H](n4ccc(=O)[nH]c4=O)[C@@H]4OC(C)(C)O[C@@H]43)cn2)[C@H](OC(C)=O)[C@@H](OC(C)=O)[C@H]1OC(C)=O,Dose-dependent effect,> 353,1.2,271,> 1.2,> 299,312,
